This is an account of results in ChEMBL document CHEMBL2057200, “Design and synthesis of potent antagonists containing rigid spirocyclic privileged structures for the CGRP receptor” (Bioorg Med Chem Lett, 2012).

Some results are limits rather than exact numbers.

Data set [1] concerns the target T1, Calcitonin gene-related peptide type 1 receptor (Homo sapiens, UniProt O60894+Q16602). In words: Displacement of [125I]CGRP from CGRP receptor in human SK-N-MC cells. The class given is cell-based. Put shortly: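 Radioligand competition binding in human neuroblastoma SK-N-MC cells, which endogenously express CGRP receptor of identical sequence to the cloned human receptor. IC50 determined from compound competition for the radioligand.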
On the technique in general: In a radioligand displacement assay an active substance lowers the binding of a labelled ligand.

Data set [2] addresses T1, Calcitonin gene-related peptide type 1 receptor. In words: Antagonist activity at CGRP receptor in human SK-N-MC cells assessed as inhibition of CGRP-stimulated formation of cyclic AMP. The format is functional, cell-based.
The nature of data set [3]: Metabolic stability of the compound in rat liver microsomes assessed as compound remaining at 3 uM after 10 mins. The class given is ADME, Microsome. To be noted: read-out: Stability.
For another data set, the target named is Cytochrome P450 3A4 (Homo sapiens, UniProt P08684). In words: Inhibition of CYP3A4. The format is ADME.
The target in a further data set is T2, Cytochrome P450 1A2 (Homo sapiens, UniProt P05177).
T2 sequence (P05177 whole entry): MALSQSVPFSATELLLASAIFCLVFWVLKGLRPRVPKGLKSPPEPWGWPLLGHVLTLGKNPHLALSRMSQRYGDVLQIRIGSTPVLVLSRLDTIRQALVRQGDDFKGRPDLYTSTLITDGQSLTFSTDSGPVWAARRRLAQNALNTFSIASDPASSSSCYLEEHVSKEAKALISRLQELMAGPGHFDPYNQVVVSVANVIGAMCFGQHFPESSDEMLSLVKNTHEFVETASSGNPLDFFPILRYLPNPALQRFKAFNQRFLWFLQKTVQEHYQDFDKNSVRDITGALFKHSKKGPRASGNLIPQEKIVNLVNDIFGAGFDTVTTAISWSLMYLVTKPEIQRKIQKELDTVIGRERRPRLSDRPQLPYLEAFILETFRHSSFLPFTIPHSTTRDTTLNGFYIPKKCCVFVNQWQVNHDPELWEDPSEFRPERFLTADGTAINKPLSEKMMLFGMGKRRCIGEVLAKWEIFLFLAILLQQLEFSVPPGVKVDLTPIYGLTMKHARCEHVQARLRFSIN
In words: Inhibition of recombinant CYP1A2. The class given is ADME.

The target in a further data set is Cytochrome P450 2C9 (Homo sapiens, UniProt P11712). The data set can be described thus: Inhibition of recombinant CYP2C9. The format is ADME.
The nature of data set [4]: Inhibition of CGRP-induced dilation in potassium chloride pre-contracted ex vivo migraine model of human intracranial artery rings.
In another data set the target is Cytochrome P450 2C19 (Homo sapiens, UniProt P33261). In words: Inhibition of recombinant CYP2C19. The class given is ADME.
Data set [5] is described as follows: Metabolic stability of the compound in human liver microsomes assessed as compound remaining at 3 uM after 10 mins. The format is ADME, Microsome. To be noted: read-out: Stability. (Liver microsomes are vesicles of endoplasmic reticulum, rich in cytochrome P450 enzymes.)
Data set [6] deals with cytochrome P450 (isoform not stated) (Homo sapiens, UniProt P04798+P05177+P05181+P08684+P10632+P10635+P11509+P11712+P13584+P20813+P20815+P20853+P24462+P24903+P33260+P33261+P51589+P78329+P98187+Q02928+Q08477+Q16678+Q16696+Q5TCH4+Q6VVX0+Q7Z449+Q8TAV3+Q96SQ9+Q9HB55). In words: Inhibition of cytochrome P450. The format is ADME.

T1 sequence (Q16602 whole entry, one chain of several): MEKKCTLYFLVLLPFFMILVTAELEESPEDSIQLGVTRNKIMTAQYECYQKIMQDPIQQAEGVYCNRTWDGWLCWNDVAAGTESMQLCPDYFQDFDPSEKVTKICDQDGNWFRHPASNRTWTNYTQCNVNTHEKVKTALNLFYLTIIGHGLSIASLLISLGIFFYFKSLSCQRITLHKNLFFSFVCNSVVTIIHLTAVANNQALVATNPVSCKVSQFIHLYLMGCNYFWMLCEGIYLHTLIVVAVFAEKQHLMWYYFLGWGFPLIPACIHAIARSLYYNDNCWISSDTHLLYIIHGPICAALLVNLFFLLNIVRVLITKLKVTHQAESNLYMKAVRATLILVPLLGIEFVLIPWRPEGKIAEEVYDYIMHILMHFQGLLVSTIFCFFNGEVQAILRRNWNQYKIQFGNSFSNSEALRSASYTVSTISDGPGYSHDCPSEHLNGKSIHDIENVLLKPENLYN
Sequence of Cytochrome P450 3A4 (P08684 whole entry): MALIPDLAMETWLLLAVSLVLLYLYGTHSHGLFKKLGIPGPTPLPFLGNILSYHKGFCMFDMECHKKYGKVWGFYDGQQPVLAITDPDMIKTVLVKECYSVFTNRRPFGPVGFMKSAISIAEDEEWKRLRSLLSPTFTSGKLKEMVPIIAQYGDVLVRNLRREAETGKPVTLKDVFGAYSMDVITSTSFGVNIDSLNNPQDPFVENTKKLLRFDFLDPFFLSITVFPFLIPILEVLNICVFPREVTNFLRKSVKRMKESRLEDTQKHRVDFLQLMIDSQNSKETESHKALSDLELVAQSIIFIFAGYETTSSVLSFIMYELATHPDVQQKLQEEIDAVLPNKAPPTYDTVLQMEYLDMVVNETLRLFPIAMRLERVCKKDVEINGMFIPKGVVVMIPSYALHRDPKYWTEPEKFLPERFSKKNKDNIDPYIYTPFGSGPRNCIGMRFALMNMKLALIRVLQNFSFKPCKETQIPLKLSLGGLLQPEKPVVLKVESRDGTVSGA
Sequence of Cytochrome P450 2C19 (P33261 whole entry): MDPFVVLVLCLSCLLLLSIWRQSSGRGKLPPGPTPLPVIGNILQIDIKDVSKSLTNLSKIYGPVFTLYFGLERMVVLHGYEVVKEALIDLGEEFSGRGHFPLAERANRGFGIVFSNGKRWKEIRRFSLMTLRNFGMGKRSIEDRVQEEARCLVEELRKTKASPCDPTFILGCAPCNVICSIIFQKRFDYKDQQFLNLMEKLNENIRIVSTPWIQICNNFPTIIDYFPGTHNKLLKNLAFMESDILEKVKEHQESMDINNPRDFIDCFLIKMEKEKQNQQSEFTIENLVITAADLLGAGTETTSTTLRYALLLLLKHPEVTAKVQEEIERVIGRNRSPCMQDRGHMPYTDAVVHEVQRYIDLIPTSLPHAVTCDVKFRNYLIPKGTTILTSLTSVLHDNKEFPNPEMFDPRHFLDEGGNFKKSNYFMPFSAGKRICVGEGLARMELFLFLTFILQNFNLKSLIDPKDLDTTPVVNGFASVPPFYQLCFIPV
Sequence of Cytochrome P450 2C9 (P11712 whole entry): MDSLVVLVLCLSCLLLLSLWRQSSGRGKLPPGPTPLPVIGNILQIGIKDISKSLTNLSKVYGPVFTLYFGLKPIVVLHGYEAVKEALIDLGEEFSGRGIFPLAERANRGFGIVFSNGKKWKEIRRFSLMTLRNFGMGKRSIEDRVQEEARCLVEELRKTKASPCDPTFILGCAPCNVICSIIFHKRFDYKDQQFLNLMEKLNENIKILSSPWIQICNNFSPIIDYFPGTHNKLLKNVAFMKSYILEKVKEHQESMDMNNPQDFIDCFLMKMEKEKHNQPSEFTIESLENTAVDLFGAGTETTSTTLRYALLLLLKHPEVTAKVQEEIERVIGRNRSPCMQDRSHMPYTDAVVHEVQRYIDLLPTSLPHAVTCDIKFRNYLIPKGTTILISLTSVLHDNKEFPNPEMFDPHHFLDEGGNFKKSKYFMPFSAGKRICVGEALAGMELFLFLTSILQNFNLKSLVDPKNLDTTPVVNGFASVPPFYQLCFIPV

The term IC50 denotes the concentration that gives 50% inhibition. For `O=C(N[C@H](Cc1csc2ccccc12)C(=O)N1CCC(N2CCCCC2)CC1)N1CCC2(CC1)C(=O)NCN2c1ccccc1`, the IC50 in data set [1] was 330 nM.

For `O=C(N[C@H](Cc1csc2ccccc12)C(=O)N1CCC(N2CCCCC2)CC1)N1CCC2(CC1)N=C(c1ccncc1)NC2=O`, the IC50 in [1] was 1400 nM.

For `O=C(N[C@H](Cc1csc2ccccc12)C(=O)N1CCC(N2CCCCC2)CC1)N1CCC2(CC1)N=C(C1CCCCC1)NC2=O`, the IC50 in data set [1] was 8500 nM.

For `O=C(N[C@H](Cc1csc2ccccc12)C(=O)N1CCC(C2CCNCC2)CC1)N1CCC(n2c(=O)[nH]c3ccccc32)CC1`, the IC50 in data set [1] came to 4 nM.

Regarding `O=C(N[C@H](Cc1csc2ccccc12)C(=O)N1CCC(N2CCCCC2)CC1)N1CCC2(CC1)C(=O)Nc1ccccc12`, in data set [1], the IC50 is 170 nM.

As a reminder, the EC50 is the concentration giving half of the maximal effect. Take `O=C1Cc2ccccc2C2(CCN(C(=O)N[C@H](Cc3csc4ccccc34)C(=O)N3CCC(N4CCCCC4)CC3)CC2)N1`: the IC50 in data set [1] was found to be 29 nM. Moreover, the EC50 in data set [2] turned out to be 15 nM.

Regarding `O=C1Nc2ccccc2C2(CCN(C(=O)N[C@H](Cc3csc4ccccc34)C(=O)N3CCC(N4CCCCC4)CC3)CC2)N1`, the results for the remaining at 10 min, 3 µM in data set [3] and in [5] were 100% and 82%, respectively. The IC50 against Cytochrome P450 3A4 is 100 nM; on Cytochrome P450 1A2, over 40000 nM; at Cytochrome P450 2C9 it was over 40000 nM; in data set [1], 5 nM; on Cytochrome P450 2C19, over 40000 nM. Besides, the values for the EC50 in data set [4] and in [2] were 32 nM and 3 nM, respectively.

For the molecule `O=C(N[C@H](Cc1csc2ccccc12)C(=O)N1CCC(N2CCCCC2)CC1)N1CCC2(CC1)N=C(c1ccccc1)NC2=O`, the IC50 on Cytochrome P450 3A4 is under 1000 nM; in data set [6], over 40000 nM; in [1] it was 20 nM. For the same molecule, the results for the EC50 in data set [4] and in [2] were 63 nM and 13 nM, respectively.

Regarding `O=C1Nc2ccccc2C2(CCN(C(=O)N[C@H](Cc3csc4ccccc34)C(=O)N3CCC(N4CCCCC4)CC3)CC2)O1`, the IC50 is under 1000 nM against Cytochrome P450 3A4, over 40000 nM in [6] and 20 nM in data set [1]. The results for the EC50 in data set [4] and in [2] were 19 nM and 31 nM, respectively.

For `CN1c2ccccc2C(=O)NC12CCN(C(=O)N[C@H](Cc1csc3ccccc13)C(=O)N1CCC(N3CCCCC3)CC1)CC2`, the IC50 in [1] was determined as 860 nM.

For `O=C(N[C@H](Cc1csc2ccccc12)C(=O)N1CCC(N2CCCCC2)CC1)N1CCC(n2c(=O)[nH]c3ccccc32)CC1`, the IC50 in data set [1] amounted to 9 nM.

As for `O=C(N[C@H](Cc1csc2ccccc12)C(=O)N1CCC(N2CCCCC2)CC1)N1CCC(N2Cc3ccccc3NC2=O)CC1`, in data set [1], the 50% inhibitory concentration (IC50) turned out to be 3 nM.

Turning to `O=C1CC2(CCN(C(=O)N[C@H](Cc3csc4ccccc34)C(=O)N3CCC(N4CCCCC4)CC3)CC2)c2ccccc2N1`, in [1], the IC50 worked out at 23 nM. For the same molecule, the EC50 in [2] was 12 nM.

`O=C(N[C@H](Cc1csc2ccccc12)C(=O)N1CCC(N2CCCCC2)CC1)N1CCC2(CC1)N=C(c1cccnc1)NC2=O`: the half-maximal inhibitory concentration (IC50) in data set [1] stood at 210 nM.

For the molecule `O=C1NCC2(CCN(C(=O)N[C@H](Cc3csc4ccccc34)C(=O)N3CCC(N4CCCCC4)CC3)CC2)c2ccccc21`, the IC50 in [1] is 150 nM. For the same molecule, in [2], the EC50 was determined as 130 nM.
